Results published in ChEMBL document CHEMBL1275598, “In vitro activity of ceftaroline against community-associated methicillin-resistant, vancomycin-intermediate, vancomycin-resistant, and daptomycin-nonsusceptible Staphylococcus aureus isolates” (2010).

Assays:
Staphylococcus aureus [1] = assay: Antimicrobial activity against vancomycin resistant Staphylococcus aureus VRS-1 expressing SCCmec type 2 element by microdilution method in presence of 50 mg/L calcium; assay type: functional
In short: (§1)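 Broth microdilution per CLSI in cation-adjusted Mueller-Hinton broth supplemented with calcium to 50 mg/liter final. Antibiotic powders were reconstituted per CLSI. The MIC was read visually as the lowest drug concentration with no visible growth. S. aureus ATCC 29213 and E. faecalis ATCC 29212 served as control strains.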

Staphylococcus aureus [2] = assay: Antimicrobial activity against vancomycin resistant Staphylococcus aureus VRS-3 expressing SCCmec type 4 element by microdilution method in presence of 50 mg/L calcium
Staphylococcus aureus [3] = assay: Antimicrobial activity against vancomycin resistant Staphylococcus aureus VRS-4 expressing SCCmec type 4 element by microdilution method in presence of 50 mg/L calcium
Staphylococcus aureus [4] = assay: Antimicrobial activity against vancomycin resistant Staphylococcus aureus VRS-5 expressing SCCmec type 2 element by microdilution method in presence of 50 mg/L calcium
Staphylococcus aureus [5] = assay: Antimicrobial activity against vancomycin resistant Staphylococcus aureus VRS-6 expressing SCCmec type 2 element by microdilution method in presence of 50 mg/L calcium; assay type: functional; in short: as §1
Staphylococcus aureus [6] = assay: Antimicrobial activity against vancomycin resistant Staphylococcus aureus VRS-7 expressing SCCmec element by microdilution method in presence of 50 mg/L calcium; assay type: functional; in short: as §1
Staphylococcus aureus [7] = assay: Antimicrobial activity against vancomycin resistant Staphylococcus aureus VRS-9 expressing SCCmec type 2 element by microdilution method in presence of 50 mg/L calcium
Staphylococcus aureus [8] = assay: Antimicrobial activity against vancomycin resistant Staphylococcus aureus VRS-10 expressing SCCmec type 2 element by microdilution method in presence of 50 mg/L calcium
Staphylococcus aureus [9] = assay: Antimicrobial activity against community-acquired methicillin-resistant Staphylococcus aureus by microdilution method in presence of 50 mg/L calcium; assay type: functional
In short: (§2)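 Daptomycin MIC by CLSI broth microdilution in cation-adjusted Mueller-Hinton broth, supplemented with calcium to a final 50 mg/liter. Read visually as the lowest concentration with no visible growth. ATCC 29213 and E. faecalis ATCC 29212 served as controls. CA-MRSA and DNSSA isolates came from patients at the study hospital; VISA isolates came from NARSA.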

Staphylococcus aureus [10] = assay: Antimicrobial activity against community-acquired methicillin-resistant Staphylococcus aureus assessed as susceptible isolates by microdilution method in presence of 50 mg/L calcium; assay type: functional
In short: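 Daptomycin MICs by CLSI broth microdilution in cation-adjusted Mueller-Hinton broth with calcium added to a final 50 mg/liter, read visually. Percentage susceptible among 92 CA-MRSA isolates assigned by CLSI breakpoints.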

Staphylococcus aureus [11] = assay: Bactericidal activity against vancomycin-resistant Staphylococcus aureus assessed as antibiotic concentration that reduced the number of viable cells by =>99.9% by colony count method in presence of 50 mg/L calcium; assay type: functional
In short: (§3)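 MBC per CLSI following microdilution in cation-adjusted Mueller-Hinton broth with calcium added to 50 mg/liter final. Defined as the concentration giving ≥99.9% reduction in viable cells, judged from colony counts of the growth control well against Pearson rejection-value tables.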

Staphylococcus aureus [12] = assay: Bactericidal activity against community-acquired methicillin-resistant Staphylococcus aureus assessed as antibiotic concentration that reduced the number of viable cells by =>99.9% by colony count method in presence of 50 mg/L calcium; assay type: functional; in short: as §3
Staphylococcus aureus [13] = assay: Antimicrobial activity against vancomycin-intermediate Staphylococcus aureus assessed as susceptible isolates by microdilution method in presence of 50 mg/L calcium; assay type: functional
In short: (§4)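 Broth microdilution MIC per CLSI in cation-adjusted Mueller-Hinton broth, with calcium added to a final 50 mg/liter for daptomycin testing. MIC is the lowest drug concentration with no visible growth, read by eye. Percent susceptible was assigned from CLSI breakpoints. S. aureus ATCC 29213 and E. faecalis ATCC 29212 served as control strains.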

Staphylococcus aureus [14] = assay: Antimicrobial activity against vancomycin-resistant Staphylococcus aureus assessed as susceptible isolates by microdilution method in presence of 50 mg/L calcium; assay type: functional; in short: as §1
Staphylococcus aureus [15] = assay: Bactericidal activity against vancomycin-intermediate Staphylococcus aureus assessed as antibiotic concentration that reduced the number of viable cells by =>99.9% by colony count method in presence of 50 mg/L calcium; assay type: functional; in short: as §3
Staphylococcus aureus [16] = assay: Antimicrobial activity against daptomycin-nonsusceptible Staphylococcus aureus assessed as susceptible isolates by microdilution method in presence of 50 mg/L calcium; assay type: functional; in short: as §4
Staphylococcus aureus [17] = assay: Bactericidal activity against daptomycin-nonsusceptible Staphylococcus aureus assessed as antibiotic concentration that reduced the number of viable cells by =>99.9% by colony count method in presence of 50 mg/L calcium; assay type: functional; in short: as §3
Staphylococcus aureus [18] = assay: Antimicrobial activity against vancomycin intermediate Staphylococcus aureus NRS-3 expressing SCCmec type 2 element by microdilution method in presence of 50 mg/L calcium; assay type: functional; in short: as §2
Staphylococcus aureus [19] = assay: Antimicrobial activity against vancomycin intermediate Staphylococcus aureus NRS-4 expressing SCCmec type 2 element by microdilution method in presence of 50 mg/L calcium; assay type: functional; in short: as §2
Staphylococcus aureus [20] = assay: Antimicrobial activity against vancomycin intermediate Staphylococcus aureus NRS-17 expressing SCCmec type 2 element by microdilution method in presence of 50 mg/L calcium; assay type: functional; in short: as §2
Staphylococcus aureus [21] = assay: Antimicrobial activity against vancomycin intermediate Staphylococcus aureus NRS-19 expressing SCCmec type 2 element by microdilution method in presence of 50 mg/L calcium; assay type: functional; in short: as §2
Staphylococcus aureus [22] = assay: Antimicrobial activity against vancomycin intermediate Staphylococcus aureus NRS-22 expressing SCCmec type 2 element by microdilution method in presence of 50 mg/L calcium; assay type: functional; in short: as §2
Staphylococcus aureus [23] = assay: Antimicrobial activity against vancomycin intermediate Staphylococcus aureus NRS-26 expressing SCCmec type 2 element by microdilution method in presence of 50 mg/L calcium; assay type: functional; in short: as §2
Staphylococcus aureus [24] = assay: Antimicrobial activity against vancomycin intermediate Staphylococcus aureus NRS-27 expressing SCCmec type 2 element by microdilution method in presence of 50 mg/L calcium; assay type: functional; in short: as §2
Staphylococcus aureus [25] = assay: Antimicrobial activity against vancomycin intermediate Staphylococcus aureus NRS-51 expressing SCCmec type 2 element by microdilution method in presence of 50 mg/L calcium; assay type: functional; in short: as §2
Staphylococcus aureus [26] = assay: Antimicrobial activity against vancomycin intermediate Staphylococcus aureus NRS-68 expressing SCCmec type 2 element by microdilution method in presence of 50 mg/L calcium; assay type: functional; in short: as §2
Staphylococcus aureus [27] = assay: Antimicrobial activity against vancomycin intermediate Staphylococcus aureus NRS-73 expressing SCCmec type 4d element by microdilution method in presence of 50 mg/L calcium; assay type: functional; in short: as §2
Staphylococcus aureus [28] = assay: Antimicrobial activity against vancomycin intermediate Staphylococcus aureus NRS-76 expressing SCCmec type 2 element by microdilution method in presence of 50 mg/L calcium; assay type: functional; in short: as §1
Staphylococcus aureus [29] = assay: Antimicrobial activity against vancomycin intermediate Staphylococcus aureus NRS-118 expressing SCCmec type 1 element by microdilution method in presence of 50 mg/L calcium; assay type: functional; in short: as §2
Staphylococcus aureus [30] = assay: Antimicrobial activity against vancomycin intermediate Staphylococcus aureus NRS-402 expressing SCCmec type 2 element by microdilution method in presence of 50 mg/L calcium; assay type: functional; in short: as §2
Staphylococcus aureus [31] = assay: Antimicrobial activity against vancomycin intermediate Staphylococcus aureus NRS-403 expressing SCCmec type 2 element by microdilution method in presence of 50 mg/L calcium; assay type: functional; in short: as §2

**Q.** How did the MIC (Staphylococcus aureus [1]) turn out when `CCCCCCCCCC(=O)N[C@@H](Cc1c[nH]c2ccccc12)C(=O)N[C@H](CC(N)=O)C(=O)N[C@@H](CC(=O)O)C(=O)N[C@@H]1C(=O)NCC(=O)N[C@@H](CCCN)C(=O)N[C@@H](CC(=O)O)C(=O)N[C@H](C)C(=O)N[C@@H](CC(=O)O)C(=O)NCC(=O)N[C@H](CO)C(=O)N[C@@H]([C@H](C)CC(=O)O)C(=O)N[C@@H](CC(=O)c2ccccc2N)C(=O)O[C@@H]1C` was run?
**A.** Its MIC is 1 µg/mL.

**Q.** And the MIC (Staphylococcus aureus [2])?
**A.** Its MIC is 0.5 µg/mL.

**Q.** And the MIC (Staphylococcus aureus [3])?
**A.** Its MIC is 0.5 µg/mL.

**Q.** What about the MIC (Staphylococcus aureus [4]) of the same molecule?
**A.** The MIC was 0.5 µg/mL.

**Q.** And the MIC (Staphylococcus aureus [5])?
**A.** The MIC was 1 µg/mL.

**Q.** What about the MIC (Staphylococcus aureus [6]) of the same molecule?
**A.** Its MIC is 1 µg/mL.

**Q.** And the MIC (Staphylococcus aureus [7])?
**A.** The MIC was 0.5 µg/mL.

**Q.** What about the MIC (Staphylococcus aureus [8]) of the same molecule?
**A.** The MIC was 0.5 µg/mL.

**Q.** What about the MIC50 (Staphylococcus aureus [9]) of the same molecule?
**A.** The MIC50 was 0.5 µg/mL.

**Q.** And the MIC90 (Staphylococcus aureus [9])?
**A.** The MIC90 was 1 µg/mL.

**Q.** What about the Activity (Staphylococcus aureus [10]) of the same molecule?
**A.** The Activity was 100%.

**Q.** And the MBC50 (Staphylococcus aureus [11])?
**A.** Its MBC50 is 1 µg/mL.

**Q.** And the MBC90 (Staphylococcus aureus [11])?
**A.** Its MBC90 is 1 µg/mL.

**Q.** What about the MBC (Staphylococcus aureus [11]; Staphylococcus aureus) of the same molecule?
**A.** The MBC was 0.5 µg/mL.

**Q.** What about the MBC50 (Staphylococcus aureus [12]) of the same molecule?
**A.** Its MBC50 is 0.5 µg/mL.

**Q.** And the MBC90 (Staphylococcus aureus [12])?
**A.** Its MBC90 is 1 µg/mL.

**Q.** What about the MBC (Staphylococcus aureus [12]; Staphylococcus aureus) of the same molecule?
**A.** The MBC was 0.25 µg/mL.

**Q.** And the Activity (Staphylococcus aureus [13])?
**A.** Its Activity is 35%.

**Q.** And the Activity (Staphylococcus aureus [14])?
**A.** The Activity was 100%.

**Q.** And the MBC50 (Staphylococcus aureus [15])?
**A.** The MBC50 was 2 µg/mL.

**Q.** And the MBC90 (Staphylococcus aureus [15])?
**A.** The MBC90 was 4 µg/mL.

**Q.** What about the MBC (Staphylococcus aureus [15]; Staphylococcus aureus) of the same molecule?
**A.** Its MBC is 0.5 µg/mL.

**Q.** What about the Activity (Staphylococcus aureus [16]) of the same molecule?
**A.** The Activity was 0%.

**Q.** And the MBC (Staphylococcus aureus [17])?
**A.** The MBC was 4 µg/mL.

**Q.** What about the MBC50 (Staphylococcus aureus [17]) of the same molecule?
**A.** Its MBC50 is 8 µg/mL.

**Q.** And the MBC (Staphylococcus aureus [17]; Staphylococcus aureus, read-out: MBC)?
**A.** The MBC was 5.94 µg/mL.

**Q.** And the MIC (Staphylococcus aureus [18])?
**A.** Its MIC is 4 µg/mL.

**Q.** And the MIC (Staphylococcus aureus [19])?
**A.** Its MIC is 1 µg/mL.

**Q.** What about the MIC (Staphylococcus aureus [20]) of the same molecule?
**A.** Its MIC is 4 µg/mL.

**Q.** And the MIC (Staphylococcus aureus [21])?
**A.** Its MIC is 2 µg/mL.

**Q.** What about the MIC (Staphylococcus aureus [22]) of the same molecule?
**A.** The MIC was 2 µg/mL.

**Q.** What about the MIC (Staphylococcus aureus [23]) of the same molecule?
**A.** The MIC was 4 µg/mL.

**Q.** What about the MIC (Staphylococcus aureus [24]) of the same molecule?
**A.** The MIC was 1 µg/mL.

**Q.** What about the MIC (Staphylococcus aureus [25]) of the same molecule?
**A.** The MIC was 1 µg/mL.

**Q.** And the MIC (Staphylococcus aureus [26])?
**A.** The MIC was 1 µg/mL.

**Q.** And the MIC (Staphylococcus aureus [27])?
**A.** Its MIC is 2 µg/mL.

**Q.** What about the MIC (Staphylococcus aureus [28]) of the same molecule?
**A.** Its MIC is 2 µg/mL.

**Q.** What about the MIC (Staphylococcus aureus [29]) of the same molecule?
**A.** Its MIC is 4 µg/mL.

**Q.** What about the MIC (Staphylococcus aureus [30]) of the same molecule?
**A.** The MIC was 8 µg/mL.

**Q.** And the MIC (Staphylococcus aureus [31])?
**A.** The MIC was 2 µg/mL.
